Experimental findings from ChEMBL document CHEMBL1127597, “Oxadiazoles as ester bioisosteric replacements in compounds related to disoxaril. Antirhinovirus activity” (1994) are described below.

Each structure is given as a SMILES string. ≈ marks a conversion by molar mass, not a printed value. Calls of active or inactive are those of the source. The calls are words filed in the database; no cut-off is given here.

One assay relates to Human rhinovirus sp. The experiment in a line: In vitro concentration required to inhibit 80 percent of human rhinovirus 54 serotypes was determined by TCID50 assay. The assay is classed as functional.
`Cc1cc(CCCOc2c(Cl)cc(-c3noc(C)n3)cc2Cl)on1`: the MIC80 is 0.3 µM (≈ 0.11 µg/mL).

`CCc1cc(CCCOc2c(Cl)cc(-c3noc(C)n3)cc2Cl)on1` showed an MIC80 of 0.23 µM (≈ 0.0879 µg/mL).

In the case of `COCc1cc(CCCOc2c(Cl)cc(-c3noc(C)n3)cc2Cl)on1`, the MIC80 stood at 0.19 µM (≈ 0.0757 µg/mL).

Take `COCc1cc(CCCOc2c(C)cc(-c3noc(C)n3)cc2C)on1`: the MIC80 was found to be 0.45 µM (≈ 0.161 µg/mL).

`Cc1cc(CCCOc2c(C)cc(-c3noc(C)n3)cc2C)on1`: the MIC80 is 0.3 µM (≈ 0.0982 µg/mL).

`CCCc1cc(CCCOc2c(C)cc(-c3noc(C)n3)cc2C)on1` showed an MIC80 of 0.26 µM (≈ 0.0924 µg/mL).

The test system of the next assay is Human rhinovirus sp. Nature of the assay: In vitro concentration required to inhibit 80 percent of human rhinovirus 15 serotypes was determined by TCID50 assay;c= inactive against majority of serotypes. The assay is classed as functional, organism-based. Put shortly:
(§1)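 HeLa monolayers were infected with a virus dilution giving 80-100% CPE in 3 days without drug. Compound was serially diluted in 10 2-fold steps onto the infected cells and incubated 3 days at 33 °C in 2.5% CO2. Cells were fixed with 5% glutaraldehyde and stained with 0.25% crystal violet.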
In the case of `Cc1cc(CCCOc2c(C)cc(-c3noc(O)n3)cc2C)on1`, the MIC80 result is “inactive”.

Turning to `Cc1cc(CCCOc2c(C)cc(-c3ncon3)cc2C)on1`, the MIC80 result is “inactive”.

In the case of `Cc1cc(CCCOc2c(C)cc(-c3noc(C(C)O)n3)cc2C)on1` (centres undefined), the MIC80 entry was “inactive”.

A further assay concerns Human rhinovirus sp. Nature of the assay: In vitro concentration required to inhibit 80 percent of human rhinovirus 15 serotypes was determined by TCID50 assay;c inactive against majority of serotypes. The assay is classed as functional, organism-based. The method in brief:
as §1
As for `Cc1cc(CCCOc2c(C)cc(-c3noc(N)n3)cc2C)on1`, the MIC80 entry was “inactive”.

For the molecule `CC(=O)Nc1nc(-c2cc(C)c(OCCCc3cc(C)no3)c(C)c2)no1`, the MIC80 result is “inactive”.

In the case of `Cc1cc(CCCOc2c(C)cc(-c3noc(S)n3)cc2C)on1`, the MIC80 result is “inactive”.

A further assay deals with Human rhinovirus sp. Nature of the assay: In vitro concentration required to inhibit 80 percent of human rhinovirus 15 serotypes was determined by TCID50 assay. It counts as functional. Put shortly:
as §1
The molecule `Cc1cc(CCCOc2c(C)cc(-c3nc(C)no3)cc2C)on1` showed an MIC80 of 0.73 µM (≈ 0.239 µg/mL).

The molecule `Cc1cc(CCCOc2c(Cl)cc(-c3noc(C)n3)cc2Cl)on1` showed an MIC80 of 0.19 µM (≈ 0.07 µg/mL).

Turning to `CSCc1cc(CCCOc2c(C)cc(-c3noc(C)n3)cc2C)on1`, the MIC80 amounted to 0.32 µM (≈ 0.12 µg/mL).

The molecule `CCOc1nc(-c2cc(C)c(OCCCc3cc(C)no3)c(C)c2)no1` registered an MIC80 of 0.23 µM (≈ 0.0822 µg/mL).

`CCc1nc(-c2cc(C)c(OCCCc3cc(COC)no3)c(C)c2)no1` had an MIC80 of 0.21 µM (≈ 0.078 µg/mL).

`Cc1cc(CCCOc2c(C)cc(-c3noc(C(C)C)n3)cc2C)on1` came in with an MIC80 of 0.93 µM (≈ 0.331 µg/mL).

In turn, `CCOCc1cc(CCCOc2c(C)cc(-c3noc(C)n3)cc2C)on1` showed an MIC80 of 0.19 µM (≈ 0.0706 µg/mL).

For `Cc1cc(CCCOc2c(C)cc(-c3nnc(C)o3)cc2C)on1`, the MIC80 was determined as 3.7 µM (≈ 1.21 µg/mL).

Molecule `CCc1nc(-c2cc(C)c(OCCCc3cc(C)no3)c(C)c2)no1` returned an MIC80 of 0.32 µM (≈ 0.109 µg/mL).

For `Cc1cc(CCCCCOc2c(Cl)cc(C3=NCCO3)cc2Cl)on1` [WIN-54954], the MIC80 was 0.9 µM (≈ 0.345 µg/mL).

Take `CCc1cc(CCCOc2c(Cl)cc(-c3noc(C)n3)cc2Cl)on1`: the MIC80 turned out to be 0.22 µM (≈ 0.0841 µg/mL).

In the case of `COCc1cc(CCCOc2c(Cl)cc(-c3noc(C)n3)cc2Cl)on1`, the MIC80 came to 0.18 µM (≈ 0.0717 µg/mL).

`Cc1nc(-c2cc(C)c(OCCCc3cc(CS(C)(=O)=O)no3)c(C)c2)no1` came in with an MIC80 of 0.77 µM (≈ 0.312 µg/mL).

Molecule `COCc1nc(-c2cc(C)c(OCCCc3cc(C)no3)c(C)c2)no1` registered an MIC80 of 0.43 µM (≈ 0.154 µg/mL).

Regarding `COCc1cc(CCCOc2c(C)cc(-c3noc(C)n3)cc2C)on1`, the MIC80 was 0.22 µM (≈ 0.0786 µg/mL).

Consider `Cc1cc(CCCOc2c(C)cc(-c3noc(C4CC4)n3)cc2C)on1`, for which the MIC80 worked out at 0.54 µM (≈ 0.191 µg/mL).

Molecule `CCCc1nc(-c2cc(C)c(OCCCc3cc(C)no3)c(C)c2)no1` yielded an MIC80 of 0.79 µM (≈ 0.281 µg/mL).

As to `COCCc1cc(CCCOc2c(C)cc(-c3noc(C)n3)cc2C)on1`, the MIC80 was 0.24 µM (≈ 0.0891 µg/mL).

Turning to `CCc1cc(CCCOc2c(C)cc(-c3noc(CC)n3)cc2C)on1`, the MIC80 stood at 0.4 µM (≈ 0.142 µg/mL).

`Cc1cc(CCCOc2c(C)cc(-c3noc(C)n3)cc2C)on1` registered an MIC80 of 0.26 µM (≈ 0.0851 µg/mL).

Molecule `Cc1nc(-c2cc(C)c(OCCCc3cc(C4CC4)no3)c(C)c2)no1` showed an MIC80 of 0.2 µM (≈ 0.0707 µg/mL).

`Cc1cc(CCCOc2c(C)cc(-c3noc(N(C)C)n3)cc2C)on1` gave an MIC80 of 0.8 µM (≈ 0.285 µg/mL).

As for `Cc1cc(CCCOc2c(C)cc(-c3noc(CO)n3)cc2C)on1`, the MIC80 is 3.6 µM (≈ 1.24 µg/mL).

`Cc1nc(-c2cc(C)c(OCCCc3cc(CO)no3)c(C)c2)no1` yielded an MIC80 of 0.73 µM (≈ 0.251 µg/mL).

`CCCc1cc(CCCOc2c(C)cc(-c3noc(C)n3)cc2C)on1` had an MIC80 of 0.21 µM (≈ 0.0746 µg/mL).

`Cc1nc(-c2cc(C)c(OCCCc3cc(C[S+](C)[O-])no3)c(C)c2)no1` (centres undefined) had an MIC80 of 1 µM (≈ 0.389 µg/mL).

Molecule `CCc1cc(CCCOc2c(C)cc(-c3noc(C)n3)cc2C)on1` displayed an MIC80 of 0.26 µM (≈ 0.0888 µg/mL).

Regarding `Cc1cc(CCCOc2c(C)cc(-c3nnn(C)n3)cc2C)on1`, the MIC80 turned out to be 0.71 µM (≈ 0.232 µg/mL).

In turn, `CCc1cc(CCCOc2c(C)cc(-c3ncon3)cc2C)on1` came in with an MIC80 of 3.2 µM (≈ 1.05 µg/mL).

In turn, `COc1nc(-c2cc(C)c(OCCCc3cc(C)no3)c(C)c2)no1` returned an MIC80 of 0.39 µM (≈ 0.134 µg/mL).

With `Cc1nc(-c2cc(C)c(OCCCc3cc(CCO)no3)c(C)c2)no1`, the MIC80 was found to be 1.5 µM (≈ 0.536 µg/mL).

As to `CNc1nc(-c2cc(C)c(OCCCc3cc(C)no3)c(C)c2)no1`, the MIC80 turned out to be 0.95 µM (≈ 0.325 µg/mL).
